Measurements published in ChEMBL document CHEMBL2321839, “Novel limonene and citral based 2,5-disubstituted-1,3,4-oxadiazoles: a natural product coupled approach to semicarbazones for antiepileptic activity” (Bioorg Med Chem Lett, 2013).
Activity calls are given as the source filed them. The calls are words filed in the database; no cut-off is given here.

Tests used:
Rattus norvegicus [1] = experiment: Antiepileptic activity in Wistar rat assessed as protection against scSTY-induced seizures at 300 mg/kg, ip measured after 4 hrs; format: functional, organism-based; parameters: dose 300 mg/kg
Summary of the method: (§1)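 Male Wistar rats (100–150 g), compounds given ip at 30, 100 and 300 mg/kg. Seizures induced by subcutaneous strychnine (scSTY). Activity read 0.5 and 4.0 h after dosing. Reported as the minimal dose active in at least half of the animals; a dash means no activity at 300 mg/kg.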

Mus musculus [2] = experiment: Antiepileptic activity in Swiss albino mouse assessed as protection against scPTZ-induced seizures at 300 mg/kg, ip measured after 0.5 hrs; format: functional, organism-based; parameters: dose 300 mg/kg
Summary of the method: (§2)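 Male Swiss albino mice (18–25 g), compounds given ip at 30, 100 and 300 mg/kg. Seizures induced by maximal electroshock (MES) or subcutaneous pentylenetetrazole (scPTZ). Protection scored at 0.5 and 4.0 h after dosing.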

Mus musculus [3] = experiment: Antiepileptic activity in Swiss albino mouse assessed as protection against scPTZ-induced seizures at 300 mg/kg, ip measured after 4 hrs; format: functional, organism-based; parameters: dose 300 mg/kg; summary of the method: as §2
Mus musculus [4] = experiment: Antiepileptic activity in Swiss albino mouse assessed as protection against maximal-electric shock-induced seizures at 300 mg/kg, ip measured after 0.5 hrs; format: functional, organism-based; parameters: dose 300 mg/kg; summary of the method: as §2
Mus musculus [5] = experiment: Neurotoxicity against ip dosed Swiss albino mouse after 0.5 hrs by rotarod test; format: toxicity, organism-based; settings: in vivo
Summary of the method: (§3)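 Acute neurotoxicity tested by rotorod in male Swiss albino mice (18–25 g) given 30, 100 or 300 mg/kg ip. Read at 0.5 and 4.0 h post-dose. Result is the minimal dose causing toxicity in half or more of the animals; a dash means none up to 300 mg/kg.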

Mus musculus [6] = experiment: Neurotoxicity against Swiss albino mouse by rotarod test at 300 mg/kg, ip after 4 hrs; format: toxicity, organism-based; parameters: dose 300 mg/kg, route intraperitoneal; settings: in vivo; summary of the method: as §3
Rattus norvegicus [7] = experiment: Antiepileptic activity in Wistar rat assessed as protection against scSTY-induced seizures at 300 mg/kg, ip measured after 0.5 hrs; format: functional, organism-based; parameters: dose 300 mg/kg; summary of the method: as §1
Mus musculus [8] = experiment: Antiepileptic activity in Swiss albino mouse assessed as protection against maximal-electric shock-induced seizures at 300 mg/kg, ip measured after 4 hrs; format: functional, organism-based; parameters: dose 300 mg/kg; summary of the method: as §2
Mus musculus [9] = experiment: Antiepileptic activity in ip dosed Swiss albino mouse assessed as protection against scPTZ-induced seizures after 4 hrs; format: functional; settings: read-out: MED; summary of the method: as §2
Mus musculus [10] = experiment: Neurotoxicity against Swiss albino mouse by rotarod test at 300 mg/kg, ip after 0.5 hrs; format: toxicity, organism-based; parameters: dose 300 mg/kg, route intraperitoneal; settings: in vivo; summary of the method: as §3
Mus musculus [11] = experiment: Antiepileptic activity in ip dosed Swiss albino mouse assessed as protection against maximal-electric shock-induced seizures after 4 hrs; format: functional; settings: read-out: MED; summary of the method: as §2
Mus musculus [12] = experiment: Neurotoxicity against ip dosed Swiss albino mouse after 4 hrs by rotarod test; format: toxicity, organism-based; settings: in vivo; summary of the method: as §3
Rattus norvegicus [13] = experiment: Antiepileptic activity in ip dosed Wistar rat assessed as protection against scSTY-induced seizures after 4 hrs; format: functional; settings: read-out: MED; summary of the method: as §1
Mus musculus [14] = experiment: Antiepileptic activity in ip dosed Swiss albino mouse assessed as protection against maximal-electric shock-induced seizures after 0.5 hrs; format: functional; settings: read-out: MED; summary of the method: as §2
Rattus norvegicus [15] = experiment: Neurotoxicity in Wistar rat at 30 mg/kg, po measured at 1 hr by rotarod test; format: toxicity, organism-based; parameters: dose 30 mg/kg, route oral; settings: in vivo
Summary of the method: (§4)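 Neurotoxicity assessed in Wistar rats (100–150 g) after a 30 mg/kg oral dose, read at 0.25, 0.5, 1, 2 and 4 h.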

Rattus norvegicus [16] = experiment: Antiepileptic activity in Wistar rat assessed as protection against maximal electric shock-induced seizures at 30 mg/kg, po measured at 4 hrs; format: functional
Summary of the method: (§5)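 Single oral dose of 30 mg/kg in Wistar rats (100–150 g), tested by MES challenge at 0.25, 0.5, 1, 2 and 4 h.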

Rattus norvegicus [17] = experiment: Neurotoxicity in Wistar rat at 30 mg/kg, po measured at 0.25 hrs by rotarod test; format: toxicity, organism-based; parameters: dose 30 mg/kg, route oral; settings: in vivo; summary of the method: as §4
Rattus norvegicus [18] = experiment: Neurotoxicity in Wistar rat at 30 mg/kg, po measured at 4 hrs by rotarod test; format: toxicity, organism-based; parameters: dose 30 mg/kg, route oral; settings: in vivo; summary of the method: as §4
Rattus norvegicus [19] = experiment: Antiepileptic activity in Wistar rat assessed as protection against maximal electric shock-induced seizures at 30 mg/kg, po measured at 2 hrs; format: functional; summary of the method: as §5
Rattus norvegicus [20] = experiment: Antiepileptic activity in Wistar rat assessed as protection against maximal electric shock-induced seizures at 30 mg/kg, po measured at 0.5 hrs; format: functional; summary of the method: as §5
Rattus norvegicus [21] = experiment: Neurotoxicity in Wistar rat at 30 mg/kg, po measured at 2 hrs by rotarod test; format: toxicity, organism-based; parameters: dose 30 mg/kg, route oral; settings: in vivo; summary of the method: as §4
Rattus norvegicus [22] = experiment: Neurotoxicity in Wistar rat at 30 mg/kg, po measured at 0.5 hrs by rotarod test; format: toxicity, organism-based; parameters: dose 30 mg/kg, route oral; settings: in vivo; summary of the method: as §4
Rattus norvegicus [23] = experiment: Antiepileptic activity in Wistar rat assessed as protection against maximal electric shock-induced seizures at 30 mg/kg, po measured at 1 hr; format: functional; summary of the method: as §5
Rattus norvegicus [24] = experiment: Antiepileptic activity in Wistar rat assessed as protection against maximal electric shock-induced seizures at 30 mg/kg, po measured at 0.25 hrs; format: functional; summary of the method: as §5
Rattus norvegicus [25] = experiment: Antiepileptic activity in Wistar rat assessed as GABA level in midbrain per 100 mg at 100 mg/kg ip after 2 hrs (reference value: 35.42 +/- 2.14 ug); format: functional; settings: route intraperitoneal
Rattus norvegicus [26] = experiment: Antiepileptic activity in Wistar rat assessed as GABA level in medulla oblangata per 100 mg at 100 mg/kg ip after 2 hrs (reference value: 31.86 +/- 4.65 ug); format: functional, Medulla oblongata; settings: route intraperitoneal
Rattus norvegicus [27] = experiment: Antiepileptic activity in Wistar rat assessed as GABA level in cerebellum per 100 mg at 100 mg/kg ip after 2 hrs (reference value: 23.48+/- 2.48 ug); format: functional; settings: route intraperitoneal

Structure (SMILES)	Activity (Rattus norvegicus [1])	Activity (Mus musculus [2])	Activity (Mus musculus [3])	Activity (Mus musculus [4])	Activity (Mus musculus [6])	Activity (Rattus norvegicus [7])	minimal effective dose (Mus musculus [9])	Activity (Mus musculus [10])	minimal effective dose (Mus musculus [11])	minimal effective dose (Rattus norvegicus [13])	also measured
CC(C)=CC/C=C(/C)C/C=N/NC(=O)Nc1nnc(-c2cccc(O)c2)o1	inactive	inactive	inactive	inactive	Non-toxic	inactive	–	–	–	–	MTC (Mus musculus [5]): 300 mg/kg; Activity (Mus musculus [8]): inactive
CC(C)=CC/C=C(/C)C/C=N/NC(=O)Nc1nnc(-c2ccc(F)cc2)o1	inactive	inactive	–	inactive	–	inactive	300 mg/kg	Non-toxic	300 mg/kg	–	–
C=C(C)[C@@H]1CC=C(C)/C(=N/NC(=O)Nc2nnc(-c3ccccc3)o2)C1	inactive	inactive	inactive	inactive	–	inactive	–	Non-toxic	300 mg/kg	–	MTC (Mus musculus [12]): 300 mg/kg
C=C(C)[C@@H]1CC=C(C)/C(=N/NC(=O)Nc2nnc(-c3ccc(C)cc3)o2)C1	inactive	inactive	inactive	inactive	Non-toxic	inactive	–	–	300 mg/kg	–	MTC (Mus musculus [5]): 300 mg/kg
COc1ccc(-c2nnc(NC(=O)N/N=C/C/C(C)=C\CC=C(C)C)o2)cc1	–	inactive	inactive	inactive	Non-toxic	inactive	–	Non-toxic	–	300 mg/kg	Activity (Mus musculus [8]): inactive
CC(C)=CC/C=C(/C)C/C=N/NC(=O)Nc1nnc(-c2ccccc2)o1	inactive	inactive	inactive	inactive	–	inactive	–	Non-toxic	–	–	MTC (Mus musculus [12]): 300 mg/kg; Activity (Mus musculus [8]): inactive
C=C(C)[C@@H]1CC=C(C)/C(=N/NC(=O)Nc2nnc(-c3ccc(Cl)cc3)o2)C1	–	inactive	–	–	Non-toxic	inactive	300 mg/kg	Non-toxic	300 mg/kg	300 mg/kg	minimal effective dose (Mus musculus [14]): 100 mg/kg
O=C1NC(=O)C(c2ccccc2)(c2ccccc2)N1 [PHENYTOIN]	–	inactive	inactive	–	–	inactive	–	–	30 mg/kg	100 mg/kg	Activity (Rattus norvegicus [15]): Non-toxic; Activity (Rattus norvegicus [16]): 0%; minimal effective dose (Mus musculus [14]): 30 mg/kg; Activity (Rattus norvegicus [17]): Non-toxic; Activity (Rattus norvegicus [18]): Non-toxic; Activity (Rattus norvegicus [19]): 75%; Activity (Rattus norvegicus [20]): 50%; Activity (Rattus norvegicus [21]): Non-toxic; MTC (Mus musculus [5]): 100 mg/kg; MTC (Mus musculus [12]): 100 mg/kg; Activity (Rattus norvegicus [22]): Non-toxic; Activity (Rattus norvegicus [23]): 50%; Activity (Rattus norvegicus [24]): 75%
CC(C)=CC/C=C(/C)C/C=N/NC(=O)Nc1nnc(-c2ccc(C)cc2)o1	inactive	inactive	inactive	inactive	Non-toxic	inactive	–	Non-toxic	300 mg/kg	–	MTC (Mus musculus [12]): 300 mg/kg
C=C(C)[C@@H]1CC=C(C)/C(=N/NC(=O)Nc2nnc(-c3ccc(O)cc3)o2)C1	–	inactive	–	–	Non-toxic	inactive	300 mg/kg	Non-toxic	300 mg/kg	300 mg/kg	Activity (Rattus norvegicus [15]): Non-toxic; Activity (Rattus norvegicus [16]): 50%; minimal effective dose (Mus musculus [14]): 100 mg/kg; Activity (Rattus norvegicus [17]): Non-toxic; Activity (Rattus norvegicus [25]): 47.42 µg; Activity (Rattus norvegicus [18]): Non-toxic; Activity (Rattus norvegicus [19]): 0%; Activity (Rattus norvegicus [20]): 0%; Activity (Rattus norvegicus [26]): 43.48 µg; Activity (Rattus norvegicus [27]): 30.64 µg; Activity (Rattus norvegicus [21]): 0%; Activity (Rattus norvegicus [22]): Non-toxic; Activity (Rattus norvegicus [23]): 25%; Activity (Rattus norvegicus [24]): 25%
C=C(C)[C@@H]1CC=C(C)/C(=N/NC(=O)Nc2nnc(-c3ccccc3O)o2)C1	inactive	inactive	inactive	inactive	–	inactive	–	Non-toxic	300 mg/kg	–	MTC (Mus musculus [12]): 300 mg/kg
C=C(C)[C@@H]1CC=C(C)/C(=N/NC(=O)Nc2nnc(-c3ccc(F)cc3)o2)C1	–	inactive	–	–	Non-toxic	inactive	300 mg/kg	Non-toxic	300 mg/kg	300 mg/kg	Activity (Rattus norvegicus [15]): 0%; Activity (Rattus norvegicus [16]): inactive; minimal effective dose (Mus musculus [14]): 100 mg/kg; Activity (Rattus norvegicus [17]): Non-toxic; Activity (Rattus norvegicus [25]): 43.56 µg; Activity (Rattus norvegicus [18]): Non-toxic; Activity (Rattus norvegicus [19]): 25%; Activity (Rattus norvegicus [20]): 25%; Activity (Rattus norvegicus [26]): 42.4 µg; Activity (Rattus norvegicus [27]): 28.42 µg; Activity (Rattus norvegicus [21]): Non-toxic; Activity (Rattus norvegicus [22]): Non-toxic; Activity (Rattus norvegicus [23]): 0%; Activity (Rattus norvegicus [24]): 25%
C=C(C)[C@@H]1CC=C(C)/C(=N/NC(=O)Nc2nnc(-c3cccc(O)c3)o2)C1	inactive	inactive	–	inactive	Non-toxic	inactive	300 mg/kg	–	–	–	MTC (Mus musculus [5]): 300 mg/kg; Activity (Mus musculus [8]): inactive
CC(C)=CC/C=C(/C)C/C=N/NC(=O)Nc1nnc(-c2ccc(Cl)cc2)o1	inactive	inactive	inactive	–	Non-toxic	inactive	–	Non-toxic	300 mg/kg	–	minimal effective dose (Mus musculus [14]): 100 mg/kg
CC(C)=CC/C=C(/C)C/C=N/NC(=O)Nc1nnc(-c2ccccc2O)o1	inactive	inactive	–	inactive	–	inactive	300 mg/kg	–	–	–	MTC (Mus musculus [5]): 300 mg/kg; Activity (Mus musculus [8]): inactive
CC(C)=CC/C=C(/C)C/C=N/NC(=O)Nc1nnc(-c2ccc(O)cc2)o1	–	inactive	–	inactive	Non-toxic	inactive	300 mg/kg	Non-toxic	300 mg/kg	300 mg/kg	Activity (Rattus norvegicus [25]): 52.82 µg; Activity (Rattus norvegicus [26]): 34.42 µg; Activity (Rattus norvegicus [27]): 28.25 µg
C=C(C)[C@@H]1CC=C(C)/C(=N/NC(=O)Nc2nnc(-c3ccc(OC)cc3)o2)C1	–	inactive	–	inactive	Non-toxic	inactive	300 mg/kg	Non-toxic	300 mg/kg	300 mg/kg	–
